According to ChEMBL document CHEMBL1145840, “Identification of (3R)-7-hydroxy-N-((1S)-1-[[(3R,4R)-4-(3-hydroxyphenyl)- 3,4-dimethyl-1-piperidinyl]methyl]-2-methylpropyl)-1,2,3,4-tetrahydro- 3-isoquinolinecarboxamide as a novel potent and selective opioid kappa receptor antagonist” (J Med Chem, 2003):
Values joined by “and” are separate entries in the source; they are usually repeats but may differ in a detail not shown here. Equal entries are not always repeated.

What was measured:
[1] = target: Mu-type opioid receptor (Cavia porcellus) (UniProt P97266); assay: Antagonistic activity against DAMGO and guinea pig caudate Opioid receptor mu 1 in [35S]GTP-gamma-S, assay; type: functional
Procedure, shortened: (§1)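 Agonist-stimulated binding was run with varying drug concentrations, 3 h at 25 °C, then filtration and scintillation counting. Nonspecific binding was taken with 10 µM GTPγS. Three experiments were pooled and fit by nonlinear least squares to give Ke.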

[2] = target: Kappa-type opioid receptor (Cavia porcellus) (UniProt P41144); assay: Inhibition of U69,593 antagonistic activity in [35S]GTP-gamma-S, assay against guinea pig Opioid receptor kappa 1; type: functional; procedure, shortened: as §1
[3] = target: Kappa-type opioid receptor (Cavia porcellus, UniProt P41144); assay: Inhibition of [3H]U-69593 binding to Opioid receptor kappa 1 of guinea pig brain
Procedure, shortened: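 Guinea pig brain membranes prepared daily, labelled with 2 nM [3H]U69,593. Incubation 2 h at 25 °C in 50 mM Tris-HCl pH 7.4 with 1 µg/mL captopril and protease inhibitors. Nonspecific binding was taken with 1 µM U69,593. Radioligand was displaced by 8-10 drug concentrations. Ki came from IC50 via IC50/(1+[L]/Kd), from two pooled experiments.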

Mu-type opioid receptor [4] = target: T1, Mu-type opioid receptor (Homo sapiens, UniProt P35372)
[5] = target: T2, Kappa-type opioid receptor (Homo sapiens, UniProt P41145); assay: Binding affinity towards human cloned Opioid receptor kappa 1 using [3H]U-69593
[6] = target: Delta-type opioid receptor (Rattus norvegicus, UniProt P33533); assay: Inhibition of [3H]-DADLE binding to Opioid receptor delta 1 of rat brain tissue
Procedure, shortened: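 Rat brain membranes prepared daily, labelled with 2 nM [3H]DADLE. Incubation 2 h at 25 °C in 50 mM Tris-HCl pH 7.4 with 100 mM choline chloride, 3 mM MnCl2, 100 nM DAMGO to block mu sites, and protease inhibitors. Nonspecific binding was taken with 20 µM levallorphan. Radioligand was displaced by 8-10 drug concentrations. Ki came from IC50 via Cheng–Prusoff, from two pooled experiments.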

[7] = target: T3, Delta-type opioid receptor (Homo sapiens, UniProt P41143); assay: Binding affinity towards human cloned Opioid receptor delta 1 using [3H]Cl-DPDPE
[8] = target: T3, Delta-type opioid receptor; assay: (§2) Antagonistic activity against human cloned Opioid receptor delta 1 using DPDPE in [35S]GTP-gamma-S, assay; type: functional
[9] = target: T2, Kappa-type opioid receptor; assay: Antagonistic activity against human cloned Opioid receptor kappa 1 using U69,593 in [35S]GTP-gamma-S, assay; type: functional
Mu-type opioid receptor [10] = target: T1, Mu-type opioid receptor; assay: Binding affinity towards human cloned Opioid receptor mu 1 using [3H]DAMGO
Mu-type opioid receptor [11] = target: Mu-type opioid receptor (Rattus norvegicus, UniProt P33535); assay: Inhibition of [3H]DAMGO binding to Opioid receptor mu 1 of rat brain tissue
Procedure, shortened: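 Rat brain membranes prepared daily, labelled with [3H]DAMGO. Incubation 2 h at 25 °C in 50 mM Tris-HCl pH 7.4 with protease inhibitor cocktail. Nonspecific binding was taken with 20 µM levallorphan. Radioligand was displaced by 8-10 drug concentrations. IC50 was converted to Ki by IC50/(1+[L]/Kd), from two pooled experiments.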

[12] = target: Opioid receptors; delta & kappa (Homo sapiens) (UniProt P41145+P41143); assay: Selectivity ratio of delta and kappa opioid receptor; type: protein assay
[13] = target: Opioid receptors; mu & kappa (Homo sapiens) (UniProt P41145+P35372); assay: Selectivity ratio of mu and kappa opioid receptor; type: protein assay
Mu-type opioid receptor [14] = target: T1, Mu-type opioid receptor; assay: Antagonistic activity against human cloned Opioid receptor mu 1 using DPDPE in [35S]GTP-gamma-S, assay; type: functional; conditions: read-out: pA2 (converted)
[15] = target: T3, Delta-type opioid receptor; assay: as §2; type: functional; conditions: read-out: pA2 (converted)
[16] = target: T2, Kappa-type opioid receptor; assay: Antagonistic activity against human cloned kOpioid receptor kappa 1 using U69,593 in [35S]GTP-gamma-S, assay; type: functional; conditions: read-out: pA2 (converted)
Procedure, shortened: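 Membranes from CHO cells transfected with cloned human κ opioid receptor. Antagonism is measured as inhibition of U69,593-stimulated [35S]GTPγS binding and expressed as a Ke value.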

Mu-type opioid receptor [17] = target: T1, Mu-type opioid receptor; assay: Antagonistic activity against human cloned Opioid receptor mu 1 using DAMGO in [35S]GTP-gamma-S, assay; type: functional

T1 sequence (P35372 whole entry): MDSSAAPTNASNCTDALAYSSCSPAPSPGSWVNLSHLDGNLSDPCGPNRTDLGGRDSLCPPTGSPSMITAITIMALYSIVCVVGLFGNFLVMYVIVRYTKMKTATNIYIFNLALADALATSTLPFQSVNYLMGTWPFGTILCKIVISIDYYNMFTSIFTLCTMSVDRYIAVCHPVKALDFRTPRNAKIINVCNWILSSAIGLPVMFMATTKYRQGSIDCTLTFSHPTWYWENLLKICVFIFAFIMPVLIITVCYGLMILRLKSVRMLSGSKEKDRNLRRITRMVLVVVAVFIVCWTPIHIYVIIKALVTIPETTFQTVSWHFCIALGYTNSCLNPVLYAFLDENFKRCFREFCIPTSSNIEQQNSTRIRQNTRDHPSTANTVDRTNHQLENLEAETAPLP
Sequence of Kappa-type opioid receptor (Cavia porcellus, UniProt P41144) (P41144 whole entry): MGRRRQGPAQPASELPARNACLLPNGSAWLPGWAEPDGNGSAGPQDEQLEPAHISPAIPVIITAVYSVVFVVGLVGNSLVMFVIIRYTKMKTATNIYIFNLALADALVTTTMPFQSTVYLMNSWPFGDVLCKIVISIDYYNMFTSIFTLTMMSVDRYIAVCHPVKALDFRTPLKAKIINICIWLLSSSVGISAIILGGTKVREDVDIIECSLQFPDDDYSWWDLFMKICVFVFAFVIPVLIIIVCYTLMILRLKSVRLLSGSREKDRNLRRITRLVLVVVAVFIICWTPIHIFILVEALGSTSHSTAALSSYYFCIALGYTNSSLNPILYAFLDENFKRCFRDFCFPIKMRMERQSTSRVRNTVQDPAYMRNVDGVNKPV
Sequence of Kappa-type opioid receptor (Cavia porcellus) (P41144 whole entry): as above
Sequence of Opioid receptors; delta & kappa (Homo sapiens) (P41143 whole entry, looked up): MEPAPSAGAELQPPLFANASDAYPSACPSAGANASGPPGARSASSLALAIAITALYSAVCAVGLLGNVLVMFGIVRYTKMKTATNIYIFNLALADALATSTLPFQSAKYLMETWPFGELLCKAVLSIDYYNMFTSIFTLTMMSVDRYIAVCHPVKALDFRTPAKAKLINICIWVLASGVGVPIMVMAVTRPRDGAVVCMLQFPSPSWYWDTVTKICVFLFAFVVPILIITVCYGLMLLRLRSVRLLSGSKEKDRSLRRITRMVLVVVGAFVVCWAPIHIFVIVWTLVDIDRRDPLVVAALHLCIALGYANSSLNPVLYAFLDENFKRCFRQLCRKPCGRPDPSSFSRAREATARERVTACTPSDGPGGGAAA
Sequence of Opioid receptors; delta & kappa (Homo sapiens) (P41145 whole entry, looked up): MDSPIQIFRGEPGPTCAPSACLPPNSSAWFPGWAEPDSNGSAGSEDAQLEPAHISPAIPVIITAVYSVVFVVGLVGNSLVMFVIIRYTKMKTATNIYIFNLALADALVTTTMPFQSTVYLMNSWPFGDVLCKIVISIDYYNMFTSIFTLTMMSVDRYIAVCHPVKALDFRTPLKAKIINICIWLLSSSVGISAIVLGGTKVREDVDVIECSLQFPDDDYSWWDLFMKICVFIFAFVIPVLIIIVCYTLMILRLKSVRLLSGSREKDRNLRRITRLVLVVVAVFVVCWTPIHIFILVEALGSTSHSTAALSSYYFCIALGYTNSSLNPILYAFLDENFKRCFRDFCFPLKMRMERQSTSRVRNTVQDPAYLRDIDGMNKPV
T3 sequence (P41143 whole entry): as the sequence (P41143 whole entry, looked up) above
Sequence of Delta-type opioid receptor (Rattus norvegicus, UniProt P33533) (P33533 whole entry): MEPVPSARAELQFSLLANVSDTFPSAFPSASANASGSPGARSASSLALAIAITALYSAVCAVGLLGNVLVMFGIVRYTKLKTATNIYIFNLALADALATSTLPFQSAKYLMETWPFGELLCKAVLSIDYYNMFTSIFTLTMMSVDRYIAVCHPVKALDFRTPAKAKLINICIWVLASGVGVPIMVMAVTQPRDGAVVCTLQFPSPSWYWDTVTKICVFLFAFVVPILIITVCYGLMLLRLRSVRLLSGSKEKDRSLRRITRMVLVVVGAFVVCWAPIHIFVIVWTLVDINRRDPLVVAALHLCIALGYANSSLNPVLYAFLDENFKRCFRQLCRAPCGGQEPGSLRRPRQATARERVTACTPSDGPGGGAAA
Sequence of Mu-type opioid receptor (Cavia porcellus) (P97266 whole entry): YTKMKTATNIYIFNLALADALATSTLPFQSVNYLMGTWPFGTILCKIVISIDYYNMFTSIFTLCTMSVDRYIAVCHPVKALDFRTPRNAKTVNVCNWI
Sequence of Mu-type opioid receptor (Rattus norvegicus, UniProt P33535) (P33535 whole entry): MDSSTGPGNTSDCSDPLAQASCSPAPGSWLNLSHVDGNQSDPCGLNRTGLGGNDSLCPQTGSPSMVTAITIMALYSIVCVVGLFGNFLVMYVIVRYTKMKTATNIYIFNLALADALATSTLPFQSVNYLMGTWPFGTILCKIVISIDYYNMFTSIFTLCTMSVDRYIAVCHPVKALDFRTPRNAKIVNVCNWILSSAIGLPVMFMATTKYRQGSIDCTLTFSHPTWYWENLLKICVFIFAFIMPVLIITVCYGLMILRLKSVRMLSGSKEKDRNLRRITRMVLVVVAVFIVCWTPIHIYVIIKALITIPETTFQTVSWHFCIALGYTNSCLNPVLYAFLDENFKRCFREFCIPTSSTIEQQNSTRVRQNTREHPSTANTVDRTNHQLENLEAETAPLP
T2 sequence (P41145 whole entry): as the sequence (P41145 whole entry, looked up) above
Sequence of Opioid receptors; mu & kappa (Homo sapiens) (P35372 whole entry, looked up): as the sequence (P35372 whole entry) above
Sequence of Opioid receptors; mu & kappa (Homo sapiens) (P41145 whole entry, looked up): as the sequence (P41145 whole entry, looked up) above

In the case of `CC(C)[C@@H](CN1CC[C@@](C)(c2cccc(O)c2)[C@@H](C)C1)NC(=O)[C@@H](N)Cc1ccc(O)cc1` (stereo in doubt; form 1) [listing 1 of 2 here], the Ke [1] is reported as 12 nM and the Ke [2] is reported as 44.6 nM.

`CC(C)[C@@H](CN1CC[C@@](C)(c2cccc(O)c2)[C@@H](C)C1)NC[C@H]1Cc2ccc(O)cc2CN1` gave a Ki [3] of 0.63 nM, a Ke (Mu-type opioid receptor [4]) of 14.3 nM and a Ki [5] of 1.82 nM. For the same molecule, the Ke [1] was 12.8 nM, the Ki [6] was greater than 4900 nM and the Ki [7] was 83.6 nM. It also gave a Ke [8] of 427 nM, a Ke [9] of 0.14 nM and a Ki (Mu-type opioid receptor [10]) of 3.8 nM. It also gave a Ke [2] of 0.2 nM.

In the case of `CC(C)[C@@H](CN1CC[C@](C)(c2cccc(O)c2)[C@H](C)C1)NC(=O)[C@H]1Cc2ccc(O)cc2CN1`, the Ki (Mu-type opioid receptor [11]) is reported as 138 nM, the Ki [3] is reported as 17.5 nM and the Ke [1] is reported as 178 nM. For the same molecule, the Ki [6] was 144 nM and the Ke [2] was 16.7 nM.

`CC(=O)N1Cc2cc(O)ccc2C[C@@H]1C(=O)N[C@H](CN1CC[C@@](C)(c2cccc(O)c2)[C@@H](C)C1)C(C)C` showed a Ki (Mu-type opioid receptor [11]) of 764 nM, a Ki [3] of 146 nM and a Ke [1] of 17.4 nM. For the same molecule, the Delta/kappa [12] was > 34 and 15, the Ki [6] was greater than 4900 nM and the Ke [2] was 19.6 nM.

In the case of `CC(C)[C@@H](CN1CC[C@@](C)(c2cccc(O)c2)[C@@H](C)C1)NC(=O)[C@@H](N)Cc1ccc(O)cc1` (stereo in doubt; form 2) [listing 1 of 2 here], the Ke [1] is reported as 16.5 nM and the Ke [2] is reported as 30 nM.

`CC(C)[C@@H](CN1CC[C@@](C)(c2cccc(O)c2)[C@@H](C)C1)NC(=O)[C@@H](N)Cc1ccc(O)cc1` (stereo in doubt; form 1) [listing 2 of 2 here] showed a Ki (Mu-type opioid receptor [11]) of 208 nM, a Ki [3] of 20.4 nM and a Ki [6] greater than 5050 nM.

`N=C(N)Nc1ccc2[nH]c3c(c2c1)C[C@@]1(O)[C@H]2Cc4ccc(O)c5c4[C@@]1(CCN2CC1CC1)[C@H]3O5` [GUANIDINONALTRINDOLE] was tested, and the Ki (Mu-type opioid receptor [11]) was 36.9 nM, the Ki [3] was 0.18 nM and the Mu/kappa ratio [13] was 206. For the same molecule, the Delta/kappa [12] was 389, the Ki [6] was 70 nM and the Kb (Mu-type opioid receptor [14]) was 3.24 nM. The Kb [15] was 15.5 nM and the Kb [16] was 0.0398 nM.

For `CC(C)[C@@H](CN1CC[C@@](C)(c2cccc(O)c2)[C@@H](C)C1)NC(=O)[C@@H](N)Cc1ccc(O)cc1` (stereo in doubt; form 2) [listing 2 of 2 here], the Ki (Mu-type opioid receptor [11]) was 633 nM, the Ki [3] was 16 nM and the Ki [6] was greater than 5050 nM.

For `CC(C)[C@@H](CN1CC[C@@](C)(c2cccc(O)c2)[C@@H](C)C1)NC(=O)[C@H]1Cc2ccccc2CN1`, the Ki (Mu-type opioid receptor [11]) was 775 nM, the Ki [3] was 2.1 nM and the Ki [5] was 2.18 nM. The Ke (Mu-type opioid receptor [17]) was 8.38 nM, the Ki [6] was greater than 4900 nM and the Ki [7] was 1090 nM. For the same molecule, the Ke [9] was 2.95 nM and the Ki (Mu-type opioid receptor [10]) was 33.1 nM.

Molecule `CC(C)[C@@H](CN1CC[C@@](C)(c2cccc(O)c2)[C@@H](C)C1)NC(=O)[C@@H]1Cc2ccc(O)cc2CN1` has a Ki (Mu-type opioid receptor [11]) of 596 nM, a Ki [3] of 9.8 nM and a Ke [1] of 11 nM. For the same molecule, the Ki [6] was greater than 4900 nM and the Ke [2] was 4.2 nM.

Work on `Oc1ccc2c3c1O[C@H]1c4[nH]c5c(c4C[C@@]4(O)[C@@H](C2)N(CC2CC2)CC[C@]314)C[C@@]1(O)[C@H]2Cc3ccc(O)c4c3[C@@]1(CCN2CC1CC1)[C@H]5O4` yielded a Ke [8] of 4.4 nM.

Work on `CC(C)[C@@H](CN1CC[C@@](C)(c2cccc(O)c2)[C@@H](C)C1)NC(=O)[C@H]1Cc2ccc(O)cc2CN1C` yielded a Ki (Mu-type opioid receptor [11]) of 37 nM, a Ki [3] of 0.053 nM and a Ki [5] of 1.01 nM. The Ke [1] was 12.7 nM, the Ke (Mu-type opioid receptor [17]) was 8.92 nM and the Ki [6] was 616 nM. The Ki [7] was 118 nM, the Ke [8] was 120 nM and the Ke [9] was 0.1 nM. The Ki (Mu-type opioid receptor [10]) was 8.86 nM and the Ke [2] was 0.37 nM.

Work on `CC(C)[C@@H](CN1CC[C@@](C)(c2cccc(O)c2)[C@@H](C)C1)NC(=O)[C@H]1Cc2ccc(O)cc2CN1` [JDTIC] yielded a Ki (Mu-type opioid receptor [11]) of 3.73 nM, a Ke [1] of 2.16 nM and a Ke (Mu-type opioid receptor [17]) of 3.41 nM. The Ki [6] was 301 nM, the Ke [8] was 79.3 nM and the Ke [9] was 0.01 nM. It also gave a Ke [2] of 0.02 nM.

Work on `CC(C)[C@@H](CN1CC[C@@](C)(c2cccc(O)c2)[C@@H](C)C1)NC(=O)[C@H]1Cc2ccc(O)cc2CN1C(=O)CN(C)C` yielded a Ki (Mu-type opioid receptor [11]) of 164 nM, a Ki [3] of 15.5 nM and a Ki [5] of 16.2 nM. The Ke [1] was 29 nM, the Ke (Mu-type opioid receptor [17]) was 21.2 nM and the Ki [6] was greater than 3400 nM. It also gave a Ki [7] of 175 nM, a Ke [8] of 299 nM and a Ke [9] of 1.1 nM. It also gave a Ki (Mu-type opioid receptor [10]) of 13.2 nM and a Ke [2] of 0.16 nM.
